Data as given in PMC5504481 (Clinical and Translational Science, 2017).
Values joined by “and” are separate entries in the source; they are usually repeats but may differ in a detail not shown here. Equal values may be shown once.

Assays:
[1] = molecular target: T1, OATP1B1 (Homo sapiens, UniProt Q9Y6L6); type: cell-based; settings: for Transport rate in OATP1B1-transfected cells without rifampin: in 15 min, HEK293
T1 sequence (Q9Y6L6 1-691): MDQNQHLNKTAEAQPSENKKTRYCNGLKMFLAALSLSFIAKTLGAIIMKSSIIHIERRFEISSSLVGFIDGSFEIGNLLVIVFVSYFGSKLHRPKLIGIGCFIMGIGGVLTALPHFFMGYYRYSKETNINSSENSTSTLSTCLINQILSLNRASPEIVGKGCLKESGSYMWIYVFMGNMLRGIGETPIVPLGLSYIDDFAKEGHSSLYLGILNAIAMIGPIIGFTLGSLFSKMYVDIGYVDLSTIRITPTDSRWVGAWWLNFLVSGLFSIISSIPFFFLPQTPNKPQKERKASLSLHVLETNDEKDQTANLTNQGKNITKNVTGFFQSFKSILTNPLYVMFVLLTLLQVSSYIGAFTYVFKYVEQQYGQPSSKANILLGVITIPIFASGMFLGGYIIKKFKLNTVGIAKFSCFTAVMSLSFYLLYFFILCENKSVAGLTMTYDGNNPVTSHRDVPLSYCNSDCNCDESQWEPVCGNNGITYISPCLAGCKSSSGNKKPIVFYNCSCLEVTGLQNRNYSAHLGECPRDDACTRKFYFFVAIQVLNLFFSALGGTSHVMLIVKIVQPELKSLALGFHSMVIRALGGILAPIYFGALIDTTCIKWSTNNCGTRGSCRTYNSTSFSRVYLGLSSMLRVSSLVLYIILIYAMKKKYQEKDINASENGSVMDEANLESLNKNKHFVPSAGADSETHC

[2] = molecular target: T2, Oatp1b2 (Mus musculus, UniProt Q9JJL3); type: cell-based; settings: for Transport rate in Oatp1b2-transfected cells without rifampin: in 15 min, HEK293
T2 sequence (Q9JJL3 1-689): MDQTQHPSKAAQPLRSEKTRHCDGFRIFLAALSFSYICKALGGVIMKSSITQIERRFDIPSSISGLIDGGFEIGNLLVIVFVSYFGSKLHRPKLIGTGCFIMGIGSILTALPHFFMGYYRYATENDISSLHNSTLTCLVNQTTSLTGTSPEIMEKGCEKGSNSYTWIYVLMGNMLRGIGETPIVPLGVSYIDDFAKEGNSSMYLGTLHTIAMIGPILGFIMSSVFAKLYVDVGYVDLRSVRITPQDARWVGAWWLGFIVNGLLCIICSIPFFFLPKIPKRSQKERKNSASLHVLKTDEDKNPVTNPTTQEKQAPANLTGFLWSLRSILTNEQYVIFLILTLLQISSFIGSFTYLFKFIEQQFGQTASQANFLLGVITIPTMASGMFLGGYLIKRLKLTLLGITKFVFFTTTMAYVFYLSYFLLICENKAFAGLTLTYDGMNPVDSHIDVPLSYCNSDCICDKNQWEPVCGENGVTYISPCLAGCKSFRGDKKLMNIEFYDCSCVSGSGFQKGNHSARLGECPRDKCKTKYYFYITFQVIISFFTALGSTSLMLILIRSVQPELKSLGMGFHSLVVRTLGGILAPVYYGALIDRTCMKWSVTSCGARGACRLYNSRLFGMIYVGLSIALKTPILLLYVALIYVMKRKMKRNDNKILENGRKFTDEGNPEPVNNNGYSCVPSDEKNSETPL

[3] = type: in vivo, mice; settings: for Effect of Oatp1b2-deficiency and/or rifampin pretreatment on plasma levels: mice, rifampin 20 mg/kg
How it was run: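 Female DBA1/lacJ mice, knockout and age-matched wildtype, n=4 per group, fasted 3 h before and during the study. Rifampin was given i.v. 5 min before sorafenib gavage in Cremophor EL/ethanol (1:1) diluted 1:4 with water. Plasma was sampled at 0.25–7.5 h and liver at 7.5 h. Analytes were measured by LC-MS/MS. Liver was normalized to plasma; geometric means (95% CI) were compared by ANOVA.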

[4] = type: in vivo, human
[5] = oral sorafenib, humans; cited from earlier work
[6] = cited from earlier work
[7] = Adverse events and laboratory tests during the clinical study; type: in vivo, human; settings: patients on sorafenib; rifampin 600 mg x 2, midazolam 2.5 mg i.v.
How it was run: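 Sorafenib-treated patients were at steady state (≥14 days on the same dose) with creatinine <1.25×ULN, bilirubin <1.25×ULN, aminotransferases <5×ULN and PT ≤1.5×ULN or INR <1.5 at entry. Rifampin was given fasting the day before and the day of sampling, 1 h before sorafenib. Sorafenib dose changes and CYP3A4-affecting comedication were barred. Adverse events were graded by CTCAE v4.03.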

[8] = molecular target: T1, OATP1B1; experiment: Transcellular; type: cell-based; settings: rifampin 100 μM; SG 1 μM; MDCKII-OATP1B1
[9] = tested on: OATP1B1; settings: cited from earlier work
[10] = patients, with versus without rifampin
[11] = rifampin preincubation 30 μM (legend: 20 μM), SG 10 μM, 15 min
[12] = rifampin preincubation 30 μM, E2G 0.1 μM, 15-min incubation

C[C@]12CC[C@@H]3c4ccc(O)cc4CC[C@H]3[C@@H]1CC[C@@H]2O[C@@H]1O[C@H](C(=O)O)[C@@H](O)[C@H](O)[C@H]1O [E2G, estradiol‐17β‐D‐glucuronide]
Transport rate in OATP1B1-transfected cells without rifampin ([1]; E2G 0.1 μM, SG 10 μM): 4.77 pmol/mg protein
Transport rate in Oatp1b2-transfected cells without rifampin ([2]; E2G 0.1 μM, SG 10 μM): 26.73 pmol/mg protein

CNC(=O)c1cc(Oc2ccc(NC(=O)N(c3ccc(Cl)c(C(F)(F)F)c3)[C@@H]3O[C@H](C(=O)O)[C@@H](O)[C@H](O)[C@H]3O)cc2)ccn1 [SG, sorafenib‐β‐D‐glucuronide]
Transport rate in OATP1B1-transfected cells without rifampin ([1]; E2G 0.1 μM, SG 10 μM): 57.46 pmol/mg protein
Transport rate in Oatp1b2-transfected cells without rifampin ([2]; E2G 0.1 μM, SG 10 μM): 770.17 pmol/mg protein
Increase in SG AUC0-7.5h with Oatp1b2-deficiency ([3]; Oatp1b2(-/-) versus wildtype mice, sorafenib 10 mg/kg oral): 8 fold
Reduction of liver-to-plasma ratio of SG ([3]; wildtype mice pretreated with rifampin 20 mg/kg, 7.5 h after sorafenib 10 mg/kg): ~90%
Increase of SG levels by rifampin in humans ([4]; humans): ~2 fold
Mean metabolic ratio of SG to sorafenib during rifampin administration [4, 10]: significantly increased
Detection of SG in feces [5]: not detectable
Mean steady-state (trough) concentration (Css) ([6]; 16 cancer patients, sorafenib 90 mg/m^2 oral, days 7, 13 and 21): 0.954 µg/mL

CNC(=O)c1cc(Oc2ccc(NC(=O)Nc3ccc(Cl)c(C(F)(F)F)c3)cc2)cc[n+]1[O-] [Sorafenib N-oxide, sorafenib‐N‐oxide]
Effect of Oatp1b2-deficiency and/or rifampin pretreatment on plasma levels ([3]; sorafenib 10 mg/kg oral): did not substantially affect
Extent of sorafenib-N-oxide formation between treatment cycles [4, 10]: not different

CNC(=O)c1cc(Oc2ccc(NC(=O)Nc3ccc(Cl)c(C(F)(F)F)c3)cc2)ccn1 [Sorafenib, sorafenib]
Effect of Oatp1b2-deficiency and/or rifampin pretreatment on plasma levels ([3]; sorafenib 10 mg/kg oral): did not substantially affect
Fraction of the dose eliminated as oxidative metabolites [5]: less than 5%
Fraction of the dose eliminated as sorafenib-β-D-glucuronide (SG) [5]: 15%
Influence of the CYP3A4 inhibitor ketoconazole on PK ([6]; healthy male volunteers, single-dose sorafenib): no influence
Variation in exposure between patients receiving the same therapeutic regimen ([6]; oral sorafenib): up to 90%
Decrease in systemic exposure with neomycin ([6]; ref Nexavar package insert): more than 50%

COc1ccccc1Oc1c(NS(=O)(=O)c2ccc(C(C)(C)C)cc2)nc(-c2ncccn2)nc1OCCO [bosentan]
Change in systemic exposure with extended rifampin exposure ([6]; rifampin 600 mg once daily for 6.5 days): –58%
Change in systemic exposure with acute rifampin exposure ([6]; rifampin 600 mg once daily, 1–2 doses): +500%

Cc1ncc2n1-c1ccc(Cl)cc1C(c1ccccc1F)=NC2 [midazolam]
Toxicities attributable to the drug during the clinical study [7]: no toxicities were observed

CO[C@H]1/C=C/O[C@@]2(C)Oc3c(C)c(O)c4c(O)c(c(/C=N/N5CCN(C)CC5)c(O)c4c3C2=O)NC(=O)/C(C)=C\C=C\[C@H](C)[C@H](O)[C@@H](C)[C@@H](O)[C@@H](C)[C@H](OC(C)=O)[C@@H]1C [rifampin]
Reduction of intracellular uptake of SG by OATP1B1 [1, 11]: 92%
Inhibition of E2G uptake by human OATP1B1 [1, 12]: strongly inhibited
Reduction of intracellular uptake of SG by Oatp1b2 [2, 11]: 97%
Inhibition of E2G uptake by mouse Oatp1b2 [2, 12]: strongly inhibited
Effect of rifampin on OATP1B1-mediated basal-to-apical translocation of SG [8]: diminished
Toxicities attributable to the drug during the clinical study [7]: no toxicities were observed
Plasma Cmax of unbound rifampin [6]: ~1.3 μM and 1.1 mg/L
Substrate-dependent variation in IC50 values for inhibition of OATP1B1 [9]: up to 12 fold
